From ChEMBL document CHEMBL1629579, “Correlating echinocandin MIC and kinetic inhibition of fks1 mutant glucan synthases for Candida albicans: implications for interpretive breakpoints” (Antimicrob Agents Chemother, 2009)
Values after ≈ are worked out from the molar mass of the structure shown. Numbered stars: 1 amine (or outer) side, 2 acyl side, 3 side chain; on linkers, the order of the positions; unused ones are H or OH. Bridge positions count the residues as written; N and C are the ends. Square brackets hold non-standard residues; d marks the D form. Peptide text beside a SMILES is read from it. * marks the point of attachment. hTyr(3S-OH,4S-OH,3'-OSO3H) = N[C@H](C(=O)O)[C@H](O)[C@@H](O)c1ccc(O)c(OS(=O)(=O)O)c1; Orn(4R-OH,5R-OH) = O=C([C@H](C[C@@H](O)[C@@H](O)N[*:3])N[*:1])[*:2]; Pro(3S-OH,4S-Me) = C[C@H]1CN[C@H](C(=O)O)[C@H]1O; X1 = CCCCCOc1ccc(-c2cc(-c3ccc(C(=O)*)cc3)no2)cc1; Gln(3R-OH) = NC(=O)C[C@@H](O)[C@H](N)C(=O)O; Hyp = O=C(O)[C@@H]1C[C@@H](O)CN1

Experiments:
[1] = tested on: Candida albicans; assay: Antimicrobial activity against Candida albicans SC5314 by M27-A3 method in presence of 50% human serum; type: functional
In short: (§1)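 Broth microdilution per CLSI M27-A3 in RPMI 1640, done in triplicate on three separate days. Each strain was tested with and without 50% human serum. C. krusei ATCC 6258 and C. parapsilosis ATCC 22019 served as QC strains. Arithmetic means are reported, and geometric means were used for comparison.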

[2] = tested on: Candida albicans; assay: Antimicrobial activity against Candida albicans 36082 by M27-A3 method in presence of 50% human serum; type: functional; in short: as §1
[3] = tested on: Candida albicans; assay: Antimicrobial activity against Candida albicans 90028 by M27-A3 method in presence of 50% human serum; type: functional; in short: as §1
[4] = tested on: Candida albicans; assay: Antimicrobial activity against Candida albicans 1002 by M27-A3 method; type: functional
In short: (§2)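 Broth microdilution per CLSI M27-A3 in RPMI 1640, with and without 50% human serum, in triplicate. C. krusei ATCC 6258 and C. parapsilosis ATCC 22019 served as quality-control strains. MIC reported as arithmetic mean of three repetitions on separate days.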

[5] = tested on: Candida albicans; assay: Antimicrobial activity against Candida albicans 1002 by M27-A3 method in presence of 50% human serum; type: functional; in short: as §1
[6] = tested on: Candida albicans; assay: Antimicrobial activity against Candida albicans 3107 by M27-A3 method; type: functional; in short: as §1
[7] = tested on: Candida albicans; assay: Antimicrobial activity against Candida albicans 3795 by M27-A3 method; type: functional; in short: as §2
[8] = tested on: Candida albicans; assay: Antimicrobial activity against Candida albicans 119 harboring FKS1 T1921C mutant gene and FKS1 hotspot1 F641L mutant gene by M27-A3 method; type: functional; in short: as §1
[9] = tested on: Candida albicans; assay: Antimicrobial activity against Candida albicans 119 harboring FKS1 T1921C mutant gene and FKS1 hotspot1 F641L mutant gene by M27-A3 method in presence of 50% human serum; type: functional; in short: as §1
[10] = tested on: Candida albicans; assay: Antimicrobial activity against Candida albicans 177 harboring FKS1 T1922C mutant gene and FKS1 hotspot1 F641S mutant gene by M27-A3 method in presence of 50% human serum; type: functional; in short: as §1
[11] = tested on: Candida albicans; assay: Antimicrobial activity against Candida albicans 2762 harboring FKS1 T1922C mutant gene and FKS1 hotspot1 F641S mutant gene by M27-A3 method; type: functional; in short: as §1
[12] = tested on: Candida albicans; assay: Antimicrobial activity against Candida albicans 149 harboring FKS1 G1942T mutant gene and FKS1 hotspot1 D648Y mutant gene by M27-A3 method; type: functional; in short: as §1
[13] = tested on: Candida albicans; assay: Antimicrobial activity against Candida albicans 122 harboring FKS1 C1946A mutant gene and FKS1 hotspot1 P649H mutant gene by M27-A3 method; type: functional; in short: as §1
[14] = tested on: Candida albicans; assay: Antimicrobial activity against Candida albicans 194 harboring FKS1 C1934T/G4082R mutant gene and FKS1 hotspot1 S645F mutant gene and FKS1 hotspot2 R1361R/H mutant gene by M27-A3 method; type: functional; in short: as §1
[15] = tested on: Candida albicans; assay: Antimicrobial activity against Candida albicans A15 harboring FKS1 T1933Y mutant gene and FKS1 hotspot1 S645S/P mutant gene by M27-A3 method; type: functional; in short: as §1
[16] = tested on: Candida albicans; assay: Antimicrobial activity against Candida albicans A15 harboring FKS1 T1933Y mutant gene and FKS1 hotspot1 S645S/P mutant gene by M27-A3 method in presence of 50% human serum; type: functional; in short: as §1
[17] = Inhibition of Candida albicans SC5314 1,3-beta-D-glucan synthase subunit FKS1p
In short: (§3)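 Enzyme is product-entrapped 1,3-β-D-glucan synthase, enriched from membranes of each strain grown at 37°C with shaking in YPD broth to early stationary phase. Filtration polymerization assay uses [3H]UDPG, started by adding enzyme and run 60 min at 25°C. Echinocandins are added as serial dilutions, with 1% DMSO controls for anidulafungin. IC50 is from a variable-slope sigmoidal fit; values are triplicate arithmetic means.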

[18] = Inhibition of Candida albicans 36082 1,3-beta-D-glucan synthase subunit FKS1p; in short: as §3
[19] = Inhibition of Candida albicans 90028 1,3-beta-D-glucan synthase subunit FKS1p; in short: as §3
[20] = Inhibition of Candida albicans 3107 1,3-beta-D-glucan synthase subunit FKS1p; in short: as §3
[21] = Inhibition of Candida albicans 119 1,3-beta-D-glucan synthase subunit FKS1p T1921C mutant
In short: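 Product-entrapped glucan synthase from YPD-grown cells (37°C, early stationary phase) in a filtration polymerization assay with [3H]UDPG. Echinocandin serial dilutions were added, with 1% DMSO in controls for anidulafungin. Reactions were started with enzyme, run 60 min at 25°C and stopped on ice. IC50 came from a variable-slope sigmoidal fit, in triplicate.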

[22] = Inhibition of Candida albicans 122 1,3-beta-D-glucan synthase subunit FKS1p C1946A mutant; in short: as §3
[23] = Inhibition of Candida albicans 194 1,3-beta-D-glucan synthase subunit FKS1p C1934T/G4082R mutant; in short: as §3
[24] = Inhibition of Candida albicans A15 1,3-beta-D-glucan synthase subunit FKS1p T1933Y mutant; in short: as §3
[25] = tested on: Candida albicans SC5314; assay: Activity at Candida albicans SC5314 1,3-beta-D-glucan synthase subunit FKS1p
In short: (§4)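 Glucan synthase from cells grown at 37°C with vigorous shaking to early stationary phase in YPD. Membrane enzyme enriched by product entrapment. Serial echinocandin dilutions; ANF controls held 1% DMSO. Reaction started by adding enzyme, run 60 min at 25°C in a filtration polymerization assay, stopped on ice. IC50 from a variable-slope sigmoidal fit; means of three repetitions on separate days.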

[26] = tested on: Candida albicans; assay: Activity at Candida albicans 36082 1,3-beta-D-glucan synthase subunit FKS1p; in short: as §4
[27] = tested on: Candida albicans; assay: Activity at Candida albicans 5415 1,3-beta-D-glucan synthase subunit FKS1p T1933C mutant
In short: (§5)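 Product-entrapped 1,3-β-D-glucan synthase from cells grown in YPD at 37°C to early stationary phase. Wells held 50 mM HEPES pH 7.5, 10% glycerol, 1.5 mg/ml BSA, 25 mM KF, 1 mM EDTA, 25 μM GTP-γ-S, 1 μg enzyme and [3H]UDPG (0.015–2 mM). Reactions ran 60 min at 25°C. Vmax and Km came from Lineweaver-Burke plots, in triplicate.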

[28] = tested on: Candida albicans; assay: Activity at Candida albicans 89 1,3-beta-D-glucan synthase subunit FKS1p C1934A mutant; in short: as §5
[29] = tested on: Candida albicans; assay: Activity at Candida albicans 85 1,3-beta-D-glucan synthase subunit FKS1p C1934T mutant; in short: as §5
[30] = tested on: Candida albicans; assay: Activity at Candida albicans 121 1,3-beta-D-glucan synthase subunit FKS1p G4082A mutant; in short: as §5
[31] = tested on: Candida albicans; assay: Activity at Candida albicans 194 1,3-beta-D-glucan synthase subunit FKS1p C1934T/G4082R mutant; in short: as §5
[32] = tested on: Candida albicans; assay: Activity at Candida albicans A15-10 1,3-beta-D-glucan synthase subunit FKS1p T1933C mutant

CCCCCOc1ccc(-c2cc(-c3ccc(C(=O)N[C@H]4C[C@@H](O)[C@@H](O)NC(=O)[C@@H]5[C@@H](O)[C@@H](C)CN5C(=O)[C@H]([C@H](O)CC(N)=O)NC(=O)[C@H]([C@H](O)[C@@H](O)c5ccc(O)c(OS(=O)(=O)O)c5)NC(=O)[C@@H]5C[C@@H](O)CN5C(=O)[C@H]([C@@H](C)O)NC4=O)cc3)no2)cc1 [MICAFUNGIN] (X1-[Orn(4R-OH,5R-OH)]T[Hyp][hTyr(3S-OH,4S-OH,3'-OSO3H)][Gln(3R-OH)][Pro(3S-OH,4S-Me)]; lactam 1-C)
MIC [1]: 0.5 µg/mL
MIC [2]: 1 µg/mL
MIC [3]: 0.5 µg/mL
MIC [4]: 0.04 µg/mL (≈ 0.0315 µM)
MIC [5]: 0.5 µg/mL
MIC [6]: 0.03 µg/mL (≈ 0.0236 µM)
MIC [7]: 0.03 µg/mL (≈ 0.0236 µM)
MIC [8]: 0.33 µg/mL (≈ 0.26 µM)
MIC [9]: 8 µg/mL
MIC [10]: 16 µg/mL
MIC [11]: 1 µg/mL (≈ 0.787 µM)
MIC [12]: 0.83 µg/mL (≈ 0.653 µM)
MIC [13]: 0.83 µg/mL (≈ 0.653 µM)
MIC [14]: 2.67 µg/mL (≈ 2.1 µM)
MIC [15]: 0.5 µg/mL (≈ 0.394 µM)
MIC [16]: 2 µg/mL
IC50 [17]: 0.0582 µg/mL (≈ 0.0458 µM)
Ki [17]: 0.02747 µg/mL (≈ 0.0216 µM)
IC50 [18]: 0.0102 µg/mL (≈ 0.00803 µM)
Ki [18]: 0.02353 µg/mL (≈ 0.0185 µM)
IC50 [19]: 0.0188 µg/mL (≈ 0.0148 µM)
Ki [19]: 0.01547 µg/mL (≈ 0.0122 µM)
IC50 [20]: 0.01472 µg/mL (≈ 0.0116 µM)
Ki [20]: 0.04187 µg/mL (≈ 0.033 µM)
IC50 [21]: 0.1836 µg/mL (≈ 0.145 µM)
Ki [21]: 0.1559 µg/mL (≈ 0.123 µM)
IC50 [22]: 0.9246 µg/mL (≈ 0.728 µM)
Ki [22]: 2.58853 µg/mL (≈ 2.04 µM)
IC50 [23]: 1.765 µg/mL (≈ 1.39 µM)
Ki [23]: 0.49383 µg/mL (≈ 0.389 µM)
IC50 [24]: 0.1773 µg/mL (≈ 0.14 µM)
Km [25]: 125 µM
Vmax [25]: 6.72 nmol/min
Km [26]: 89 µM
Vmax [26]: 5.87 nmol/min
Km [27]: 98 µM
Vmax [27]: 3.12 nmol/min
Km [28]: 61 µM
Vmax [28]: 2.51 nmol/min
Km [29]: 25 µM
Vmax [29]: 1.83 nmol/min
Km [30]: 129 µM
Vmax [30]: 4.41 nmol/min
Km [31]: 61 µM
Vmax [31]: 5.81 nmol/min
Km [32]: 91 µM
Vmax [32]: 3.26 nmol/min
